FLuc inhib CS: counter-screen for luciferase assay inhibitors: firefly luciferase inhibition | hit rate 1.5% among 200,000 | P08659 | inhibition, % at 10 µM | ATPLite firefly luciferase biochemical luminescence, 10 min;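 active = inhibition above about 50% when tested at 10 µM, limit read from the data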
Target sequence (P08659 whole entry, looked up): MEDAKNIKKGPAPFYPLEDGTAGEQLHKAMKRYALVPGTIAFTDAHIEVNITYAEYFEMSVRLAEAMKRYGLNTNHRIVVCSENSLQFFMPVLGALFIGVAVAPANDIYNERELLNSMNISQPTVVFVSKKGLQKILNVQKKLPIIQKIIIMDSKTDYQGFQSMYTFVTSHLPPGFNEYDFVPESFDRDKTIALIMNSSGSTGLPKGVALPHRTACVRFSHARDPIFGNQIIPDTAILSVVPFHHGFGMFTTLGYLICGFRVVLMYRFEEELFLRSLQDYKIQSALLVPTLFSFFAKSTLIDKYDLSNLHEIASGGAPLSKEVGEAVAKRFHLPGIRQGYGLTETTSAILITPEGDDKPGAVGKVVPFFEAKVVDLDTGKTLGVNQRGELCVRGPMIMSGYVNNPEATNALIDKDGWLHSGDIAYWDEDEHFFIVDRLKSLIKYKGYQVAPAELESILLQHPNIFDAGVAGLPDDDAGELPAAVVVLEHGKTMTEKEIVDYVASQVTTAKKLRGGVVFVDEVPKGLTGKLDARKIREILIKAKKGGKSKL
FLuc stim CS: firefly luciferase counter-screen for stimulation assays; 200,000 tested, under 10 active; activation factor at 10 µM; ATPlite luciferase biochemical, luminescence, 10 min; 0 = ATP-free wells, 1 = DMSO control;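 active = luciferase activation factor, scaled between plate controls, of at least 2 with compound at 10 µM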
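Assay system – cell-free luciferase reagent · Medium – PBS-based ATP solution · Dosing – test compounds dosed from 2 mM stocks in 100% DMSO · Timing – 10 min, room temperature · Technique – light output (luminescence) · Measure – luminescence gain marking luciferase activators · Controls – No-ATP low control, compound-free enzyme-plus-ATP high control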
STAT3 inh-1: STAT3 signaling inhibition | U3A cells, IL-6 STAT3-luciferase reporter, luminescence; host cell line lacks STAT1 | inhibition, % at 5.5 µM | hit rate 0.89% among 190,000;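 active = inhibition above the mean inhibition across all screened compounds plus 3 SD, cut at about 44% in these data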;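 note: 0% = DMSO only wells and 100% = 100 µM nifuroxazide control wells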
TRAIL sens C8: sensitizes caspase-8 expressing cells to TRAIL; hit rate 1% among 360,000; NB7+C8 cells + TRAIL, ATPlite viability luminescence; inhibition (viability loss, TRAIL sensitization), % at 10 µM;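 active = compounds causing at least 50% loss of cell viability in the single-dose screen, relative to plate controls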
HSP90 refold inh: inhibitors of HSP90 luciferase refolding in rabbit reticulocyte lysate; luciferase refolding luminescence, 3 h; inhibition, % at 5.6 µM; hit rate 0.91% among 290,000;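 active = inhibition above the screen-wide mean plus 3 SD, computed separately per campaign, cut at about 16% in these data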;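 note: 0% = DMSO wells and 100% = 60 µM geldanamycin wells; inhibitors lower the luminescence because luciferase stays unfolded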
PPC-1+TRAIL kill: kills PPC-1 cancer cells in the presence of TRAIL; PPC-1 cells + TRAIL, ATPLite viability luminescence; cell killing (% activity), % at 4 µM or 5 µM; hit rate 0.41% among 220,000; AID 1443;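 active = cell killing above 50% in the first pass at 4 µM, then a duplicate retest at 5 µM averaging 50% or more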;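 note: plate controls were cells with TRAIL plus DMSO for no effect and medium-only wells lacking cells for full effect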
STAT3 inh-2: confirmation of STAT3 signaling inhibitors; shares compounds with STAT3 inh-1; U3A cells, IL-6 STAT3 luciferase reporter, luminescence; cell line lacks STAT1; inhibition, % at 5.7 µM; hit rate 45% among 1,200; AID 1265;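 active = inhibition above the hit cutoff computed for the primary STAT3 screen, cut at about 44% in these data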;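 note: 0% = IL-6 plus DMSO and 100% = IL-6 plus nifuroxazide control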
NFkB inh STAT3ct: NF-kappaB inhibition in STAT3 inhibitor counter-screen | shares compounds with STAT3 inh-1 | HEK293T NF-kB luciferase reporter, TNF-alpha induced | inhibition, % at 5.7 µM | hit rate 36% among 1,200;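 active = inhibition above the mean of solvent-only control wells plus 3 SD, cutoff set per campaign, cut at about 13% in these data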;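 note: 0% = TNF-alpha with DMSO and 100% = TNF-alpha with MG high control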
STAT1 inh 2: STAT1 inhibition in STAT3 inhibitor counter-screen. shares compounds with STAT3 inh-1. NIH 3T3 STAT1-luciferase reporter, IFN-gamma induced, luminescence. inhibition, % at 5.7 µM. hit rate 27% among 1,200;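 active = inhibition above the mean plus 3 SD of solvent-only control wells, limit set per screening run, cut at about 16% in these data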;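 note: 0% = DMSO with IFN-gamma and 100% = nifuroxazide control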
PPC1 cytotox: PPC-1 cell cytotoxicity | shares compounds with PPC-1+TRAIL kill | PPC-1 viability, ATPlite luminescence, overnight | cytotoxicity, % at 5 µM | hit rate 50% among 1,200 | AID 1447;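 active = reconfirmed compounds whose average cytotoxicity reaches 50% or more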;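 note: 0% = DMSO-treated cells and 100% = wells holding medium but no cells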
Starred values were filed as active, the others as inactive; . = no result given. The list is not random: actives were taken first. Their share in the collection is about 2.2%.

SMILES	FLuc inhib CS	FLuc stim CS	STAT3 inh-1	TRAIL sens C8	HSP90 refold inh	PPC-1+TRAIL kill	STAT3 inh-2	NFkB inh STAT3ct	STAT1 inh 2	PPC1 cytotox
CC(=O)N1CCN(c2ccccc2NC(=O)COc2ccc(Cl)cc2Cl)CC1	-8	1.1	-35	-2	-1	7	.	.	.	10
Cc1cc(NC(=O)CN2C(=O)NC3(CCCCCC3)C2=O)ccc1Br	.	.	.	-2	.	.	.	.	.	.
O=C(CSc1nnc(NC(=O)c2ccc3c(c2)OCO3)s1)NCc1ccco1	91*	0.1	53*	82*	7	80*	22	3	-18	80*
CCOc1ccc(C(=O)Nc2ccccc2-c2ccccc2)cc1Cl	-6	1.1	26	-1	2	-4	.	.	.	.
CCC(C)(C)c1ccc(OCCCC[n+]2cccc(C)c2)c(C(C)(C)CC)c1	-7	1.1	67*	14	7	35	50*	2	16	37
O=C(Nc1cccnc1Cl)c1ccc2c(Cl)c3c(nc2c1)CCC3	91*	0.1	56*	76*	2	63*	12	-39	-96	65*
Cc1cccc(OCC(=O)Nc2nnc(-c3ccco3)s2)c1	-4	1	9	-12	-4	11	.	.	.	.
CCCc1ccc(-c2cc(C(=O)N/N=C/c3ccc([N+](=O)[O-])o3)c3ccccc3n2)cc1	94*	0.1	48*	86*	14	77*	9	5	-17	76*
O=c1[nH]c2ccccc2nc1C(Cl)c1ccccc1 (stereo unspecified)	-7	1.1	10	.	4	1	.	.	.	4
CC1(C)CC(NC(=O)c2cc(S(=O)(=O)N3CCCCC3)ccc2Cl)CC(C)(C)N1	.	.	.	-8	-2	.	.	.	.	.
COc1cccc(C(=O)Cn2c(=N)n(C)c3ccccc32)c1	32	0.7	46*	59*	4	54*	-37	-34	-110	50
Cc1ccnc(NC(=O)c2ccc3c(c2)OCO3)c1	92*	0.1	59*	77*	13	75*	22	-14	-29	74*
O=C(N=Nc1c(O)[nH]c2ccccc12)c1ccc2c(c1)OCO2	93*	0.1	62*	91*	-2	92*	25	10	-15	91*
COc1cccc(/C=C/C(=O)Nc2ccc3c(c2)OCCO3)c1OC	93*	0.1	66*	80*	21*	70*	12	-20	-110	66*
O=[N+]([O-])c1ccc(-c2cn3ccccc3n2)cc1	.	.	.	28	.	.	.	.	.	.
CCSc1ccc(-c2ccc(C)cc2)nn1	88*	0.1	47*	57*	3	50*	12	-32	-98	51*
O=C(Nc1nc2c(s1)CCCC2)c1cccs1	80*	0.2	58*	62*	13	51*	14	-23	-125	52*
C/C(=N\NC(=O)c1ccc(Cl)cc1)c1cccs1	90*	0.1	59*	75*	3	63*	18	-13	-65	64*
Cn1c(=O)c2cc(NC(=O)CCc3cccnc3)ccc2n1Cc1ccc(F)cc1	.	.	.	-5	.	.	.	.	.	.
CC1(C)CC(=O)c2sc(NC(=O)c3cccs3)nc2C1	95*	0.1	44*	85*	5	77*	18	-14	-10	77*
COc1ccc(-c2nc3ncccn3c2Nc2ccc3c(c2)OCCO3)cc1	0	1	-5	-19	-3	15	.	.	.	10
Cc1ccc(C(=O)NC(=S)Nc2cccnc2Cl)cc1	.	.	.	24	3	.	.	.	.	.
CCCS(=O)(=O)c1c(S(=O)(=O)CCC)c2c3ccccc3ccn2c1C(N)=O	-8	1.1	10	-7	-2	36	.	.	.	.
O=C(NCCCN1CCCC1=O)c1cc(-c2ccc3c(c2)OCO3)nc2ccccc12	5	1	-7	37	1	33	.	.	.	.
Cc1ccn2cc(-c3ccc4c(c3)NC(=O)CO4)nc2c1	83*	0.2	46*	29	13	47	19	-25	-76	41
SMILES	FLuc inhib CS	FLuc stim CS	STAT3 inh-1	TRAIL sens C8	HSP90 refold inh	PPC-1+TRAIL kill	STAT3 inh-2	NFkB inh STAT3ct	STAT1 inh 2	PPC1 cytotox
O=C1c2ccccc2-c2nnc(-c3ccccc3)cc21	81*	0.2	52*	75*	0	63*	55*	33*	16*	65*
CCCCCCC(=O)Nc1nc(C)c(-c2csc(Nc3cc(Cl)ccc3C)n2)s1	-5	1	5	7	5	8	.	.	.	.
O=C(Nc1ccc2c(c1)OCCO2)c1ccccc1F	76*	0.2	52*	48	14	28	17	-23	-71	33
O=C(Nc1cccc(-n2cnnn2)c1)C1CCCN(Cc2cccc(C(F)(F)F)c2)C1 (stereo unspecified)	.	.	.	1	-2	.	.	.	.	.
COc1ccccc1CNS(=O)(=O)c1cc(CN2C(=O)c3cccnc3C2=O)ccc1OC	.	.	.	-15	-1	.	.	.	.	.
Cc1nc2sc(-c3ccccc3)cc2c(=O)[nH]1	90*	0.1	69*	77*	17*	65*	35	-1	-42	61*
c1ccc2sc(NN=C3CCCCCC3)nc2c1	89*	0.1	75*	66*	12	61*	38	7	-83	64*
Cc1ccccc1Nc1nc(N)c2ccccc2n1	87*	0.1	61*	63*	18*	58*	18	-27	-70	54*
Cc1cc(C(=O)CN2C(=O)c3ccccc3S2(=O)=O)c(C)n1-c1ccccc1	63*	0.4	59*	63*	16*	26	78*	16*	58*	23
CCOc1cccc2sc(Cl)nc12	0	1	6	-23	-1	5	.	.	.	4
COc1ccc(CNC(=O)c2nc(S(=O)(=O)Cc3ccccc3)ncc2Cl)cc1	.	.	.	31	-1	.	.	.	.	.
Cc1cccc(OCCCC(=O)Nc2ccc(S(=O)(=O)Nc3onc(C)c3C)cc2)c1C	2	1	-9	9	-2	15	.	.	.	.
CC(=O)Nc1ccc(S(=O)(=O)NC2(C(F)(F)F)C(=O)Nc3c2c(=O)n(C)c(=O)n3C)cc1 (stereo unspecified)	-3	1	-2	-5	-1	2	.	.	.	-2
CCCCn1c(C)nc2cc(S(=O)(=O)N3CCOCC3)ccc21	.	.	.	-2	.	.	.	.	.	.
CCOC(=O)c1cc(OC(=O)Cc2ccc(OC)c(S(=O)(=O)N3CCOCC3)c2)cc(C(=O)OCC)c1	.	.	.	-19	.	.	.	.	.	.

Screening data from PubChem.
